The nature of experiment [1]: inhibitors of TNFa-induced NFkB p65 translocation, primary screen, imaging, HUVEC, MLSMR starter and 10KST1 sets (AID 438;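 active = inhibition above 20% together with a positive visual image hit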;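 note: compound added about 3h40 before a 20 min TNFalpha stimulation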;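 for inhibition: signal is the nuclear over cytoplasmic p65 intensity ratio per well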). The following applies: HUVEC TNFa-induced p65 nuclear translocation; cell count: measured here: nuclei count (cytotoxicity indicator), at 2.08 µM; inhibition: at 2 µM, stronger effect = higher value, 0% TNFa-plus-vehicle, 100% no-TNFa wells.
A short description of experiment [2]: inhibitors of E-selectin induction by TNFa, primary screen, imaging, HUVEC, immunofluorescence, MLSMR starter and 10KST1 sets (AID 487;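 active = visually confirmed hit in the image check and inhibition above 20%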;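 for inhibition: signal is fraction of cell area covered by stained E-selectin grains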;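 for nuclei count: 100% = median nuclei count of all wells on the same plate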). The following applies: HUVEC TNFalpha-induced E-selectin immunofluorescence imaging, at 2 µM; inhibition: stronger effect = higher value; nuclei count: measured here: cell number, toxicity.
The nature of experiment [3]: DUSP6 inhibitors restoring Erk phosphorylation by chemical complementation, primary imaging in DUSP6-transfected HeLa (AID 609;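 active = compounds giving at least 50% inhibition in the cell-based MKP-3 phosphatase rescue imaging test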;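 for inhibition: phospho-Erk level distribution per well compared with pooled transfected vehicle control wells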). The following applies: HeLa MKP-3 transfected, phospho-Erk imaging KS statistic, at 10 µM, cells stimulated with TPA for 15 min.
The target of experiment [4] is Dual specificity protein phosphatase 6 (Homo sapiens) (UniProt Q16828). The description is as above. The following applies: HeLa MKP-3 transfected, phospho-Erk imaging KS statistic; at 10 µM; stronger effect = higher value; cells stimulated with TPA for 15 min.
Dual specificity protein phosphatase 6 (Homo sapiens), sequence (Q16828 whole entry, looked up): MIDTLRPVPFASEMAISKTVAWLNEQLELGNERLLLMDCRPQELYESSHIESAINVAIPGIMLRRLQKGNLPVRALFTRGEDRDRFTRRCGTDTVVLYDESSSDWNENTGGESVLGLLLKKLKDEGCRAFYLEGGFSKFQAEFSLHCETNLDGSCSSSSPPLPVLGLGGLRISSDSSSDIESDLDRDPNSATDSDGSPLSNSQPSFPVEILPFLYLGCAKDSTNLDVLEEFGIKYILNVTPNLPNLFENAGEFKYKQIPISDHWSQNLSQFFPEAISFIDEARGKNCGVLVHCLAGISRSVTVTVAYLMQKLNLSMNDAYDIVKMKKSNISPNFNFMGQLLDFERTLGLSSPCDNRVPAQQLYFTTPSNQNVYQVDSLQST
Experiment [5] addresses Voltage-gated potassium channel subunit beta-2 (Rattus norvegicus) (UniProt P62483). Kind of experiment: KvBeta enzyme negative modulators, primary screen, biochemical, NADPH fluorescence (AID 622;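 active = fluorescence slope higher than the sample average by over 3 SD, cut at about -0.22 in these data, passing the limit was not always enough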;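 note: slope of raw intensity against log time taken from 70 to 1610 s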). The following applies: recombinant KvBeta, 4-cyanobenzaldehyde reduction, at 10 µM, stronger effect = higher value.
Experiment [6] shares this target. Kind of experiment: KvBeta positive modulators, primary screen, biochemical, NADPH fluorescence (AID 623).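 Note: fluorescence intensity change per second fitted from 20 to 320 s.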 The following applies: Recombinant KvBeta, NADPH fluorescence decrease slope, 10 min; at 10 µM; stronger effect = lower value.
The target in experiment [7] is Alpha-2C adrenergic receptor (Homo sapiens) (UniProt P18825). Put plainly: modulators of alpha2C/GIRK thallium flux, primary screen, cell-based, HEK293 alpha2C/GIRK1/2 (AID 624;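 active = fluorescence slope after compound addition differing from the mean of all screened samples at 99.7% confidence, in either direction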;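 note: slope of fluorescence ratio to pre-addition baseline per second over 15 to 24 s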). The following applies: thallium flux BTC fluorescence, at 10 µM, actives lie on both sides.
Alpha-2C adrenergic receptor (Homo sapiens), sequence (P18825 whole entry, looked up): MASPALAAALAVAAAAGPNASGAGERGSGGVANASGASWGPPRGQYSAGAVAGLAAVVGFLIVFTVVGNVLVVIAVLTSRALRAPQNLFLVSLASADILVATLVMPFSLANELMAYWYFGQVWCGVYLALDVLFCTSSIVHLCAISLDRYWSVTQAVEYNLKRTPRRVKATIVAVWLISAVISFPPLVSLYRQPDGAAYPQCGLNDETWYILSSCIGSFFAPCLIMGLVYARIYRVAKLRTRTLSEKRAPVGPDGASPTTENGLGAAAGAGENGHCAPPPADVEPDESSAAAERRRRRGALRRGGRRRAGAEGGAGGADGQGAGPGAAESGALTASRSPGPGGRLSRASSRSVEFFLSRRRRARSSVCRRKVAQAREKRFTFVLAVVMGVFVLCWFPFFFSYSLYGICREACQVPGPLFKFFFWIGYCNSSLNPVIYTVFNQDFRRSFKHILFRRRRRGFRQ
The nature of experiment [8]: inhibitors of larval lipid processing in zebrafish, primary screen, whole organism, PED6 fluorescence, gall bladder and intestine (AID 686;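 active = a full or partial loss of lipid-probe fluorescence in the fish gall bladder, intestine or both, judged by eye; inactive = no fluorescence loss, or compound toxic to the fish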;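 note: larvae 5 to 7 days old with five fish per well; signal comes from phospholipase A2 cleavage of quenched PED6 carried via bile; overnight exposure to compound and PED6 before scoring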). The following applies: Zebrafish larvae PED6 lipid processing, fluorescence scoring; screened at 20 µM (by protocol). Summed up:
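System: live zebrafish larvae aged 5-7 days, whole organism; measure: graded gall bladder and intestinal fluorescence inhibition per well; incubation: overnight exposure; reagent: ingested quenched lipid PED6 at 100 nM; signal: By-eye fluorescence microscopy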

The nature of experiment [9]: inhibitors of Chlamydomonas gravitaxis, primary screen, whole organism, Chlamydomonas reinhardtii, WT vs cilia-less mutant, absorbance, 96-well (AID 463189;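 active = inhibition at or above 50% relative to wild type and mutant plate controls; inactive = inhibition below 50%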;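 note: 0% = wild type cc124 cells in DMSO and 100% = ciliumless bld1 mutant cells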). The following applies: OD600 absorbance, 2 days, at 10 µM, stronger effect = higher value.
The mark [10] stands for this setting: measured here: cell density z-score.
Setting [11] is: measured here: nuclear c-Myc green intensity z-score.
Setting [12] is: measured here: nuclear pErk red intensity z-score, stronger effect = higher value.

Consider 13 compounds from PubChem BioAssay.

SMILES strings stand for the structures. Calls of active or inactive are those of the source.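 Rule for the calls, unless noted: active = NADPH fluorescence slope more negative than the mean of all samples by about 3 SD, 99.7% confidence; inactive = the rest.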

A word on the inhibition: it is the drop in the measured response relative to a control, in per cent.

Voltage-gated potassium channel subunit beta-2 (Rattus norvegicus), sequence (P62483 whole entry, looked up): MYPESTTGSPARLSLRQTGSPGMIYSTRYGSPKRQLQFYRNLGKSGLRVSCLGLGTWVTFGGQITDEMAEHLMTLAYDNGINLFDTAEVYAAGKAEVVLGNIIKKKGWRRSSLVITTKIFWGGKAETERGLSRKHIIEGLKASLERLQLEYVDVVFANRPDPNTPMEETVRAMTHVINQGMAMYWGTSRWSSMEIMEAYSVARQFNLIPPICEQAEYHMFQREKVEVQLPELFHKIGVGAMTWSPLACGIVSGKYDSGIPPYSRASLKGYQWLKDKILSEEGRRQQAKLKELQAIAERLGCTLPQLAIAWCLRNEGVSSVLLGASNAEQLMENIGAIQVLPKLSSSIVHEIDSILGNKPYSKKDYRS

Consider `O=C1C(=O)N(CCN2CCOCC2)C(c2ccccn2)/C1=C(/O)c1ccccc1` (centres undefined), for which, in experiment [1], the cell count was 382. The inhibition in experiment [1] was -4.7% (inactive); in [2], -87.4% (inactive); in [4], -0.159% (inactive); in [9], -11.4% (inactive). The nuclei count in [2] turned out to be 107%. For the same compound, the z-score in experiment [3] (setting [10]) is -0.264; in [3] (setting [11]) it was 0.535; in experiment [3] (setting [12]) it was -1.2. In experiment [5], the fluorescence slope is -0.432 (inactive). In addition, the NADPH fluorescence slope in [6] is -1.4e-05 (inactive). The slope in [7] is 0.00578 (inactive). In [8], the result was inactive.
On to `Cc1cccc(OCC(=O)N2CCC(N3CCOCC3)CC2)c1`, for which the cell count in [1] stood at 356. The inhibition was -12.6% (inactive) in [1], -156% (inactive) in [2], 17% (inactive) in [4] and 11.3% (inactive) in experiment [9]. The compound further gave a nuclei count in experiment [2] of 149%. Besides, the z-score in [3] (setting [10]) was 2.22; in experiment [3] (setting [11]), -1.72; in experiment [3] (setting [12]), 0.299. Moreover, the fluorescence slope in experiment [5] is -0.406 (inactive). The NADPH fluorescence slope in experiment [6] was -4.5e-05 (inactive). For the same compound, the slope in experiment [7] was 0.00455 (inactive). For the same compound, the compound was called inactive in experiment [8].
`COC(=O)c1ccn(C(=O)c2ccc(Cl)cc2)n1`: the cell count in experiment [1] turned out to be 646. In addition, the inhibition is -1.4% (inactive) in experiment [1], -13.4% (inactive) in [2], -2.91% (inactive) in [4] and 6.37% (inactive) in experiment [9]. The same compound returned a nuclei count in experiment [2] of 147%. In addition, the z-score in experiment [3] (setting [10]) is 1.7; in [3] (setting [11]), -0.283; in [3] (setting [12]), 1.25. For the same compound, the fluorescence slope in experiment [5] was -0.519 (inactive). Also, in [6], the NADPH fluorescence slope is -4e-05 (inactive). In addition, the slope in [7] is 0.00635 (inactive). Besides, in experiment [8], the compound was called inactive.
Take `CC(C)Cn1cnc2c(c1=O)c1nc3ccccc3nc1n2Cc1ccc2c(c1)OCO2`: in [1], the cell count is 361. The inhibition in [1] is -3.7% (inactive); in experiment [2], -15.2% (inactive); in experiment [4], 9.42% (inactive); in experiment [9] it was 1.23% (inactive). Further, in experiment [2], the nuclei count is 149%. Also, the z-score in experiment [3] (setting [10]) was 0.279; in experiment [3] (setting [11]) it was -0.729; in experiment [3] (setting [12]), -0.248. Further, the fluorescence slope in experiment [5] is -0.393 (inactive). In addition, the NADPH fluorescence slope in [6] was -0.000121 (inactive). In addition, the slope in experiment [7] was 0.00801 (inactive). Moreover, in experiment [8], the call was inactive.
For `COc1ccccc1Cn1c2nc3ccccc3nc2c2c(=O)n(CC(C)C)cnc21`, in [1], the cell count worked out at 340. In addition, the inhibition is -7.7% (inactive) in [1], -28.2% (inactive) in experiment [2], -8.59% (inactive) in experiment [4] and 6.68% (inactive) in experiment [9]. In addition, the nuclei count in [2] stood at 148%. The z-score in experiment [3] (setting [10]) was 0.356; in experiment [3] (setting [11]) it was -0.852; in experiment [3] (setting [12]) it was -0.477. Also, in [5], the fluorescence slope was -0.425 (inactive). For the same compound, the NADPH fluorescence slope in experiment [6] is -0.000144 (inactive). The slope in [7] was 0.00898 (inactive). For the same compound, in experiment [8], the result was inactive.
As to `Nc1nonc1-c1noc(-c2ccccc2)n1`, in experiment [1], the cell count turned out to be 480. Further, the inhibition in experiment [1] was -3.5% (inactive); in experiment [2] it was -26.8% (inactive); in experiment [4] it was 13.2% (inactive); in [9], 33.2% (inactive). Also, in experiment [2], the nuclei count was 122%. Further, the values for the z-score in experiment [3] (setting [10]), in experiment [3] (setting [11]) and in experiment [3] (setting [12]) were 0.154, 1.08 and -0.0551, respectively. Also, the fluorescence slope in [5] was -0.516 (inactive). The NADPH fluorescence slope in [6] was -3.2e-05 (inactive). In [7], the slope is 0.00533 (inactive). Further, the result in experiment [8] was inactive.
On to `CC(C)c1nc(N2CCOCC2)c(C#N)c2c1CCC2`, for which the cell count in experiment [1] was determined as 533. The inhibition is 2.9% (inactive) in [1], -92.4% (inactive) in experiment [2], 10.5% (inactive) in [4] and -0.955% (inactive) in experiment [9]. In experiment [2], the nuclei count was 140%. The z-score in experiment [3] (setting [10]) is 0.739; in experiment [3] (setting [11]) it was -0.974; in experiment [3] (setting [12]), -0.00414. Moreover, in experiment [5], the fluorescence slope was -0.511 (inactive). Moreover, the NADPH fluorescence slope in [6] was 3.3e-06 (inactive). Also, the slope in experiment [7] is 0.0055 (inactive). Also, the outcome in experiment [8] is “inactive; toxic”.
With `Cc1nc2sc3c(c2c(=O)o1)CC(C)(C)OC3`, the cell count in experiment [1] stood at 555. The inhibition was -9.6% (inactive) in experiment [1], 23.7% (inactive) in experiment [2], 7.7% (inactive) in experiment [4] and -15.1% (inactive) in [9]. In addition, the nuclei count in [2] worked out at 115%. Besides, the z-score in [3] (setting [10]) is 0.476; in experiment [3] (setting [11]), 1.45; in experiment [3] (setting [12]), -1.12. In addition, in experiment [5], the fluorescence slope is -0.461 (inactive). Moreover, the NADPH fluorescence slope in [6] is -1.1e-05 (inactive). Besides, the slope in experiment [7] was 0.0057 (inactive). In addition, the result in experiment [8] was inactive.
Take `COc1ccccc1OCC(=O)Nc1ccc(S(=O)(=O)Nc2cc(C)nc(C)n2)cc1`: in experiment [1], the cell count amounted to 571. The inhibition is -6.6% (inactive) in experiment [1], 3% (inactive) in experiment [2], 4.25% (inactive) in experiment [4] and -4.91% (inactive) in experiment [9]. Besides, the nuclei count in experiment [2] is 159%. The z-score in [3] (setting [10]) was 0.333; in [3] (setting [11]), 1.18; in experiment [3] (setting [12]), -0.662. For the same compound, in [5], the fluorescence slope was -0.303 (inactive). The NADPH fluorescence slope in [6] was 1.9e-05 (inactive). Also, the slope in [7] was 0.0043 (inactive). For the same compound, the compound was called inactive in [8].
As to `O=c1[nH]c(CN2CCCCC2)nc2c1C1(CCCCC1)Cc1ccccc1-2`, the cell count in experiment [1] was determined as 374. Moreover, the inhibition is -4.7% (inactive) in experiment [1], -4.9% (inactive) in experiment [2], -4.7% (inactive) in experiment [4] and -10.4% (inactive) in experiment [9]. Besides, in [2], the nuclei count was determined as 104%. Besides, the z-score was 0.315 in experiment [3] (setting [10]), 0.221 in [3] (setting [11]) and -1.87 in [3] (setting [12]). For the same compound, the fluorescence slope in experiment [5] is -0.395 (inactive). Besides, the NADPH fluorescence slope in [6] was 2.4e-05 (inactive). In addition, the slope in experiment [7] was 0.0066 (inactive). In addition, the result in [8] was inactive.
On to `CCOc1cccc(-c2nnc3sc(-c4cccs4)nn23)c1`, for which the cell count in [1] was 464. For the same compound, the inhibition in [1] is -0.1% (inactive); in [2] it was -85.6% (inactive); in [4], -2.47% (inactive); in experiment [9], 18.9% (inactive). In experiment [2], this compound returned a nuclei count of 99.8%. The z-score was -0.8 in experiment [3] (setting [10]), 1.1 in experiment [3] (setting [11]) and 0.15 in [3] (setting [12]). Further, the fluorescence slope in experiment [5] is -0.456 (inactive). For the same compound, in [6], the NADPH fluorescence slope was -6.5e-05 (inactive). In experiment [7], the slope is 0.00982 (inactive). In [8], the compound was classed as inactive.
`Cc1ccc(OCC(=O)NCC(=O)n2nc(C)cc2C)cc1`: the cell count in experiment [1] was found to be 580. In addition, the inhibition is -8% (inactive) in [1], 13.1% (inactive) in [2], -7.01% (inactive) in experiment [4] and -1.21% (inactive) in [9]. The nuclei count in [2] was 170%. Moreover, the z-score in experiment [3] (setting [10]) was -0.967; in experiment [3] (setting [11]), -0.193; in [3] (setting [12]) it was 1.92. Also, the fluorescence slope in experiment [5] was -0.382 (inactive). Further, the NADPH fluorescence slope in experiment [6] is -2.8e-05 (inactive). For the same compound, in [7], the slope is 0.00489 (inactive). In addition, the call in experiment [8] was inactive.
Turning to `Cc1cc(C)nc(NC2=NCC(=O)N2c2cccc(Cl)c2)n1`, the cell count in [1] was 581. The inhibition was -4.9% (inactive) in experiment [1], -200% (inactive) in [2], 15.9% (inactive) in experiment [4] and -3.6% (inactive) in experiment [9]. The compound also had a nuclei count in experiment [2] of 141%. For the same compound, the z-score is 1.05 in [3] (setting [10]), 1.03 in experiment [3] (setting [11]) and -2.43 in experiment [3] (setting [12]). Also, the fluorescence slope in [5] was -0.517 (inactive). Further, the NADPH fluorescence slope in experiment [6] was -4.2e-05 (inactive). In experiment [7], the slope was 0.00561 (inactive). In [8], the call was inactive.
